pIC50: −log10 of the molar value.
Experiments:
[1] = molecular target: T1, 3-hydroxy-3-methylglutaryl-coenzyme A reductase (Rattus norvegicus, UniProt P51639); test: Inhibition of rat HMG-CoA reductase at 100 mM using 3.7 MBq DL-[3-14C]HMG-CoA
T1 sequence (P51639 whole entry): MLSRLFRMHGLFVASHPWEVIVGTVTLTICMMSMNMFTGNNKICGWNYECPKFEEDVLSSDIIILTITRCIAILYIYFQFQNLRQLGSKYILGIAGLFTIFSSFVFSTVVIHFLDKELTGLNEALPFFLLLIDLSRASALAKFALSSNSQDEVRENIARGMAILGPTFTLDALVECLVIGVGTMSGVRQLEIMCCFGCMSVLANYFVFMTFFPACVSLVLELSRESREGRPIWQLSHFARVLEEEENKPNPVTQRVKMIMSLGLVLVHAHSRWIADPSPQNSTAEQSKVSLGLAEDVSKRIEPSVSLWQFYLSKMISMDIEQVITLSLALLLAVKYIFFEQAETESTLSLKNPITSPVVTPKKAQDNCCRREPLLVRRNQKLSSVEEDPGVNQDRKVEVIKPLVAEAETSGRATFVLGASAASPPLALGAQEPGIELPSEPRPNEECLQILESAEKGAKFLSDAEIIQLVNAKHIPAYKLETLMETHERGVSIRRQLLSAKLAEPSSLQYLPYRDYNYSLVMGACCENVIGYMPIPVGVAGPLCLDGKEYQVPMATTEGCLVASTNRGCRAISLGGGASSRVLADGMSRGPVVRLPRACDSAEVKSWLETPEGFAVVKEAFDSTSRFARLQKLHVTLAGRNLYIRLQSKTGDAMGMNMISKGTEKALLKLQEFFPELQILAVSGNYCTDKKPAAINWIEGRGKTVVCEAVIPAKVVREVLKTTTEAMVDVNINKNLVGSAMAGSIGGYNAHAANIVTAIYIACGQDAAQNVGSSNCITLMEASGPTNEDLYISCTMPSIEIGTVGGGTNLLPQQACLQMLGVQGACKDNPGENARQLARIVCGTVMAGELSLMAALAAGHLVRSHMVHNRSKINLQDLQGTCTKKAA
Procedure, shortened: (§1)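 Rat HMG-CoA reductase (method A): 3.7 MBq DL-[3-14C]HMG-CoA with 10 mg microsomal protein, 37 °C for 30 min. The reaction was stopped with 2 M HCl and metabolites were converted to mevalonolactone. Products were separated by silica TLC in acetone/benzene (1:1 v/v), and spot radioactivity was read by bioimaging analyzer.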

[2] = molecular target: T1, 3-hydroxy-3-methylglutaryl-coenzyme A reductase; test: Inhibition of rat HMG-CoA reductase using 0.37 MBq DL-[3-14C]HMG-CoA
Procedure, shortened: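 Method B used the lower substrate level, 0.37 MBq DL-[3-14C]HMG-CoA, with rat microsomal fraction (10 mg protein) at 37 °C for 30 min. Stopped with 2 M HCl, with conversion to mevalonolactone. Separation was on silica TLC with acetone/benzene 1:1, and radioactivity per spot was quantified by bioimaging. The IC50 was taken from this readout.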

[3] = molecular target: T1, 3-hydroxy-3-methylglutaryl-coenzyme A reductase; test: Inhibition of rat HMG-CoA reductase using 3.7 MBq DL-[3-14C]HMG-CoA; procedure, shortened: as §1

Row | SMILES | pIC50 [2] | other results
1 | CCC(CC)(c1ccc(F)cc1)c1ccc(/C=C/[C@@H](O)C[C@@H](O)CC(=O)[O-])cc1.[Na+] |  | IC50 [1]: Not Active
2 | CC[C@H](C)C(=O)O[C@H]1CCC=C2C=C[C@H](C)[C@H](CC[C@@H]3C[C@@H](O)CC(=O)O3)[C@H]21 [MEVASTATIN] | 7.40 | 
3 | CCC(CC)(c1cccc(F)c1)c1ccc(/C=C/[C@@H](O)C[C@@H](O)CC(=O)O)c(C(C)C)c1 |  | pIC50 [3]: 4.04

The next lines start with results.

Row | pIC50 [2] | SMILES | other results
4 | 6.82 | CCC(CC)(c1ccccc1)c1ccc(/C=C/[C@@H](O)C[C@@H](O)CC(=O)O)c(-c2ccc(F)cc2)c1 | 
5 | 5.74 | CCC(CC)(c1ccccc1)c1ccc(/C=C/[C@@H](O)C[C@@H](O)CC(=O)O)c(C(C)C)c1 | 

From ChEMBL document CHEMBL1152355, “Application of a 3,3-diphenylpentane skeleton as a multi-template for creation of HMG-CoA reductase inhibitors” (Bioorg Med Chem Lett, 2009)
